# Test results reported in ChEMBL document CHEMBL1123986, “Oral absorption of cephalosporin antibiotics. 2. Expanded structure-activity relationships of 7-(arylacetamido)-3-substituted cephalosporins” (1988).
# Assays:
# Klebsiella aerogenes = assay: Minimum inhibitory concentration against Enterobacter aerogenes; type: functional
# Outline: (§1)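 Agar dilution MIC in μg/mL. […] Organisms not run are marked not tested.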
# Escherichia coli = assay: Minimum inhibitory concentration against Escherichia coli; type: functional; outline: as §1
# Haemophilus influenzae [1] = assay: (§2) Minimum inhibitory concentration against Haemophilus influenzae; type: functional; outline: as §1
# Haemophilus influenzae [2] = assay: as §2; type: functional; outline: as §1; remark: listed apart in the source
# Klebsiella pneumoniae = assay: Minimum inhibitory concentration against Klebsiella pneumoniae; type: functional; outline: as §1
# Streptococcus pneumoniae [3] = assay: Minimum inhibitory concentration against Streptococcus pneumoniae; type: functional; outline: as §1
# Staphylococcus aureus [4] = assay: Minimum inhibitory concentration against Staphylococcus aureus; type: functional; outline: as §1
# Salmonella typhi = assay: Minimum inhibitory concentration against Salmonella typhi; type: functional, Salmonella enterica subsp. enterica serovar Typhi; settings: Salmonella enterica
# Streptococcus pyogenes [5] = assay: Minimum inhibitory concentration against Streptococcus pyogenes; type: functional; outline: as §1
# Mus musculus [6] = assay: Effective dose administered orally (po) to 19-21-g random sex ICR mice at 1 hr and 5 hr intervals after intraperitoneal Staphylococcus aureus; type: functional
# Outline: (§3)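 Mouse protection: random-sex ICR mice, 19–21 g, challenged intraperitoneally from a frozen organism pool giving 50–500 LD50 per challenge dose. Drug given sc or po at 1 and 5 h post-infection. Five 2-fold dilution levels per compound, eight mice per dilution.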
# Mus musculus [7] = assay: Effective dose administered subcutaneously (sc) to 19-21-g random sex ICR mice at 1 hr and 5 hr intervals after intraperitoneal administration of Streptococcus pneumoniae; type: functional; outline: as §3
# Mus musculus [8] = assay: Effective dose administered orally (po) to 19-21-g random sex ICR mice at 1 hr and 5 hr intervals after intraperitoneal administration of Streptococcus pneumoniae; type: functional; outline: as §3
# Mus musculus [9] = assay: Effective dose administered subcutaneously (sc) to 19-21-g random sex ICR mice at 1 hr and 5 hr intervals after intraperitoneal administration of Staphylococcus aureus; type: functional; outline: as §3
# Mus musculus [10] = assay: Effective dose administered orally (po) to 19-21-g random sex ICR mice at 1 hr and 5 hr intervals after intraperitoneal Streptococcus pyogenes; type: functional; outline: as §3
# [11] = Ratio of ED50 value evaluated in Streptococcus pyogenes by po to sc administration; type: functional
# Outline: (§4)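 Oral/subcutaneous effective-dose ratio. Both routes were dosed in random-sex ICR mice of 19–21 g at 1 and 5 h after an intraperitoneal challenge of 50–500 LD50 from a frozen organism pool. Each route used five 2-fold dilution levels with eight mice per level, and the po value was divided by the sc value.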
# Mus musculus [12] = assay: Effective dose administered subcutaneously (sc) to 19-21-g random sex ICR mice at 1 hr and 5 hr intervals after intraperitoneal administration of Streptococcus pyogenes; type: functional; outline: as §3
# Streptococcus pneumoniae [13] = assay: Efficacy against mouse infections caused by S. Pneumoniae measured as Minimum inhibitory concentration
# Staphylococcus aureus [14] = assay: Efficacy against mouse infections caused by Staphylococcus aureus measured as Minimum inhibitory concentration
# Streptococcus pyogenes [15] = assay: Efficacy against mouse infections caused by Streptococcus pyogenes measured as Minimum inhibitory concentration
# [16] = Ratio of ED50 value evaluated in Staphylococcus aureus by po to sc administration; type: functional; outline: as §4
structure (smiles),measurement,setting,value
O=C(COc1ccc(Cl)cc1)N[C@@H]1C(=O)N2C(C(=O)O)=C(Cl)CS[C@H]12,MIC,Klebsiella aerogenes,> 128 µg/mL
same,MIC,Escherichia coli,> 128 µg/mL
same,MIC,Haemophilus influenzae [1],1 µg/mL
same,MIC,Haemophilus influenzae [2],1 µg/mL
same,MIC,Klebsiella pneumoniae,> 128 µg/mL
same,MIC,Streptococcus pneumoniae [3],0.03 µg/mL
same,MIC,Staphylococcus aureus [4],0.125 µg/mL
same,MIC,Salmonella typhi,> 128 µg/mL
same,MIC,Streptococcus pyogenes [5],0.03 µg/mL
O=C(COc1ccccc1)N[C@@H]1C(=O)N2C(C(=O)O)=C(Cl)CS[C@H]12,MIC,Streptococcus pneumoniae [3],0.125 µg/mL
same,MIC,Salmonella typhi,64 µg/mL
Nc1n[nH]c(SCC(=O)N[C@@H]2C(=O)N3C(C(=O)O)=C(Cl)CS[C@H]23)n1,MIC,Klebsiella aerogenes,> 128 µg/mL
same,MIC,Escherichia coli,16 µg/mL
same,MIC,Haemophilus influenzae [1],4 µg/mL
same,MIC,Haemophilus influenzae [2],2 µg/mL
same,MIC,Klebsiella pneumoniae,8 µg/mL
same,MIC,Streptococcus pneumoniae [3],2 µg/mL
same,MIC,Staphylococcus aureus [4],4 µg/mL
same,MIC,Salmonella typhi,8 µg/mL
same,MIC,Streptococcus pyogenes [5],1 µg/mL
O=C(Cc1csc(-c2ccccc2)n1)N[C@@H]1C(=O)N2C(C(=O)O)=C(Cl)CS[C@H]12,MIC,Klebsiella aerogenes,> 128 µg/mL
same,MIC,Salmonella typhi,> 128 µg/mL
Nc1nc2cc(CC(=O)N[C@@H]3C(=O)N4C(C(=O)O)=C(Cl)CS[C@H]34)ccc2s1,MIC,Klebsiella aerogenes,> 128 µg/mL
same,MIC,Escherichia coli,64 µg/mL
same,MIC,Haemophilus influenzae [1],0.5 µg/mL
same,MIC,Haemophilus influenzae [2],0.5 µg/mL
same,MIC,Klebsiella pneumoniae,64 µg/mL
same,ED50,Mus musculus [6],> 10 mg/kg
same,ED50,Mus musculus [7],2.3 mg/kg
same,MIC,Streptococcus pneumoniae [3],0.06 µg/mL
same,MIC,Staphylococcus aureus [4],0.25 µg/mL
same,MIC,Salmonella typhi,64 µg/mL
same,ED50,Mus musculus [8],> 10 mg/kg
same,ED50,Mus musculus [9],3.54 mg/kg
same,ED50,Mus musculus [10],10 mg/kg
same,MIC,Streptococcus pyogenes [5],0.06 µg/mL
same,Ratio,[11],11
same,ED50,Mus musculus [12],0.9 mg/kg
same,MIC,Streptococcus pneumoniae [13],0.06 µg/mL
same,MIC,Staphylococcus aureus [14],0.25 µg/mL
same,MIC,Streptococcus pyogenes [15],0.03 µg/mL
COc1ccc(CC(=O)N[C@@H]2C(=O)N3C(C(=O)O)=C(Cl)CS[C@H]23)cc1,MIC,Klebsiella aerogenes,> 128 µg/mL
same,MIC,Escherichia coli,64 µg/mL
same,MIC,Haemophilus influenzae [1],1 µg/mL
same,MIC,Haemophilus influenzae [2],1 µg/mL
same,MIC,Klebsiella pneumoniae,32 µg/mL
same,MIC,Streptococcus pneumoniae [3],0.125 µg/mL
same,MIC,Staphylococcus aureus [4],0.5 µg/mL
same,MIC,Salmonella typhi,32 µg/mL
same,MIC,Streptococcus pyogenes [5],0.125 µg/mL
O=C(Cc1ccc(F)cc1)N[C@@H]1C(=O)N2C(C(=O)O)=C(Cl)CS[C@H]12,MIC,Klebsiella aerogenes,> 128 µg/mL
same,MIC,Escherichia coli,32 µg/mL
same,MIC,Haemophilus influenzae [1],4 µg/mL
same,MIC,Haemophilus influenzae [2],1 µg/mL
same,MIC,Klebsiella pneumoniae,32 µg/mL
same,MIC,Streptococcus pneumoniae [3],0.125 µg/mL
same,MIC,Staphylococcus aureus [4],0.5 µg/mL
same,MIC,Salmonella typhi,16 µg/mL
same,MIC,Streptococcus pyogenes [5],0.06 µg/mL
C=CC1=C(C(=O)O)N2C(=O)[C@@H](NC(=O)Cc3csc4ccccc34)[C@H]2SC1,MIC,Klebsiella aerogenes,> 128 µg/mL
same,MIC,Escherichia coli,> 128 µg/mL
same,MIC,Haemophilus influenzae [1],4 µg/mL
same,MIC,Haemophilus influenzae [2],4 µg/mL
same,MIC,Klebsiella pneumoniae,> 128 µg/mL
same,ED50,Mus musculus [6],3.12 2mg kg-1
same,ED50,Mus musculus [7],8.4 2mg kg-1
same,MIC,Streptococcus pneumoniae [3],0.06 µg/mL
same,MIC,Staphylococcus aureus [4],0.125 µg/mL
same,MIC,Salmonella typhi,> 128 µg/mL
same,ED50,Mus musculus [8],>16 2mg kg-1
same,ED50,Mus musculus [9],0.76 2mg kg-1
same,ED50,Mus musculus [10],14.7 2mg kg-1
same,MIC,Streptococcus pyogenes [5],0.015 µg/mL
same,Ratio,[16],4.1
same,Ratio,[11],4.2
same,ED50,Mus musculus [12],3.54 2mg kg-1
same,MIC,Streptococcus pneumoniae [13],0.03 µg/mL
same,MIC,Staphylococcus aureus [14],0.125 µg/mL
same,MIC,Streptococcus pyogenes [15],0.03 µg/mL
CO/N=C/c1ccc(OCC(=O)N[C@@H]2C(=O)N3C(C(=O)O)=C(Cl)CS[C@H]23)cc1,MIC,Klebsiella aerogenes,> 128 µg/mL
same,MIC,Escherichia coli,> 128 µg/mL
same,MIC,Haemophilus influenzae [1],4 µg/mL
same,MIC,Haemophilus influenzae [2],1 µg/mL
same,MIC,Klebsiella pneumoniae,> 128 µg/mL
same,MIC,Streptococcus pneumoniae [3],0.06 µg/mL
same,MIC,Staphylococcus aureus [4],0.25 µg/mL
same,MIC,Salmonella typhi,> 128 µg/mL
same,MIC,Streptococcus pyogenes [5],0.03 µg/mL
Nc1ccc(CC(=O)N[C@@H]2C(=O)N3C(C(=O)O)=C(Cl)CS[C@H]23)cc1,MIC,Klebsiella aerogenes,128 µg/mL
same,MIC,Escherichia coli,16 µg/mL
same,MIC,Haemophilus influenzae [1],1 µg/mL
same,MIC,Haemophilus influenzae [2],0.5 µg/mL
same,MIC,Klebsiella pneumoniae,2 µg/mL
same,MIC,Streptococcus pneumoniae [3],0.125 µg/mL
same,MIC,Staphylococcus aureus [4],0.5 µg/mL
same,MIC,Salmonella typhi,2 µg/mL
same,MIC,Streptococcus pyogenes [5],0.06 µg/mL
COC1=C(C(=O)O)N2C(=O)[C@@H](NC(=O)Cc3noc(C(Cl)(Cl)Cl)n3)[C@H]2SC1,MIC,Klebsiella aerogenes,> 128 µg/mL
same,MIC,Escherichia coli,> 128 µg/mL
same,MIC,Haemophilus influenzae [1],32 µg/mL
same,MIC,Haemophilus influenzae [2],32 µg/mL
same,MIC,Klebsiella pneumoniae,> 128 µg/mL
same,MIC,Streptococcus pneumoniae [3],4 µg/mL
same,MIC,Staphylococcus aureus [4],16 µg/mL
same,MIC,Salmonella typhi,> 128 µg/mL
same,MIC,Streptococcus pyogenes [5],4 µg/mL
O=C(CSc1nc[nH]n1)N[C@@H]1C(=O)N2C(C(=O)O)=C(Cl)CS[C@H]12,MIC,Klebsiella aerogenes,> 128 µg/mL
same,MIC,Escherichia coli,16 µg/mL
same,MIC,Haemophilus influenzae [1],4 µg/mL
same,MIC,Haemophilus influenzae [2],4 µg/mL
same,MIC,Klebsiella pneumoniae,16 µg/mL
same,MIC,Streptococcus pneumoniae [3],2 µg/mL
same,MIC,Staphylococcus aureus [4],4 µg/mL
same,MIC,Salmonella typhi,16 µg/mL
same,MIC,Streptococcus pyogenes [5],0.5 µg/mL
O=C(Cc1ccc(O)cc1)N[C@@H]1C(=O)N2C(C(=O)O)=C(Cl)CS[C@H]12,MIC,Streptococcus pneumoniae [3],0.25 µg/mL
same,MIC,Salmonella typhi,8 µg/mL
COc1ccccc1CC(=O)N[C@@H]1C(=O)N2C(C(=O)O)=C(Cl)CS[C@H]12,MIC,Klebsiella aerogenes,> 128 µg/mL
same,MIC,Escherichia coli,> 128 µg/mL
same,MIC,Haemophilus influenzae [1],2 µg/mL
same,MIC,Haemophilus influenzae [2],1 µg/mL
same,MIC,Klebsiella pneumoniae,> 128 µg/mL
same,MIC,Streptococcus pneumoniae [3],1 µg/mL
same,MIC,Staphylococcus aureus [4],1 µg/mL
same,MIC,Salmonella typhi,> 128 µg/mL
same,MIC,Streptococcus pyogenes [5],1 µg/mL
